Tests used:
[1] = molecular target: T1, Toll-like receptor 4 (Homo sapiens, UniProt O00206); experiment: Agonist activity at human TLR4 expressed in HEK293 blue cells assessed as induction of NF-kappaB activation-mediated SEAP production after 20 to 24 hrs by colorimetric assay; format: cell-based
In short: (§1)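 HEK-Blue cells expressing human or mouse TLR4, 2.5 × 10⁴/well in DMEM with 10% FBS, pyruvate, glutamine and antibiotics. Graded doses from 20 mM DMSO stocks, final DMSO 0.05%. Supernatants harvested after 20–24 h; SEAP read by colorimetric substrate at 630 nm. EC50 taken as the concentration giving 50% of maximal activation. LPS 100 ng/mL served as positive control.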

[2] = molecular target: T2, Toll-like receptor 4 (Mus musculus, UniProt Q9QUK6); experiment: Agonist activity at mouse TLR4 expressed in HEK293 blue cells assessed as induction of NF-kappaB activation-mediated SEAP production after 20 to 24 hrs by colorimetric assay; format: cell-based; in short: as §1
T2 sequence (Q9QUK6 whole entry): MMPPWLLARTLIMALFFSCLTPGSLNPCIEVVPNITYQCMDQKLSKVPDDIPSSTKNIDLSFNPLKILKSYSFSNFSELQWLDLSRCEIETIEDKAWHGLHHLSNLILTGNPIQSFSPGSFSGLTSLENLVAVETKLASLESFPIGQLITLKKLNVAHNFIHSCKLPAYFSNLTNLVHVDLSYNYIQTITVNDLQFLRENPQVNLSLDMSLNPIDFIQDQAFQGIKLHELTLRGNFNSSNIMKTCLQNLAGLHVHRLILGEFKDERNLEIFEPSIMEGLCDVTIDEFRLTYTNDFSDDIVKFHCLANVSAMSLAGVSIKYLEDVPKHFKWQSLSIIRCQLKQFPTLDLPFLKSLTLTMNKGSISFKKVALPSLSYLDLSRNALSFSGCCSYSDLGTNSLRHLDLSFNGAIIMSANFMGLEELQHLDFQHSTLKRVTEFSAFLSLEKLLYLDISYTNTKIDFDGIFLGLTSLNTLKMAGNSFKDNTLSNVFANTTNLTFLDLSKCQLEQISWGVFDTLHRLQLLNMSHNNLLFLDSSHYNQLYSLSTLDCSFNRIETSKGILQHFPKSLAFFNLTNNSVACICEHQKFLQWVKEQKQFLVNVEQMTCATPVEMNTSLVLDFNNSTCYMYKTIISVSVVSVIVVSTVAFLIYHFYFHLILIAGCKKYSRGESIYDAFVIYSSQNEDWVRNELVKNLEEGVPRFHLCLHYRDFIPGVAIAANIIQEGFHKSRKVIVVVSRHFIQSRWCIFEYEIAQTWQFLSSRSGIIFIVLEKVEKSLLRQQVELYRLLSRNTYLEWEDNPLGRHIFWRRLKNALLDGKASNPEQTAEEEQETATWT

[3] = molecular target: T1, Toll-like receptor 4; experiment: Agonist activity at human TLR4 expressed in HEK293 blue cells assessed as induction of NF-kappaB activation-mediated SEAP production by measuring AUC after 20 to 24 hrs by colorimetric assay relative to N-cyclohexyl-2-(5-methyl-4-oxo-3-phenyl-4,5-dihydro-3H-pyrimido[5,4-b]indol-2-ylthio)acetamide; format: cell-based
[4] = molecular target: T3, Toll-like receptor 4 (Mus musculus) (UniProt Q9QUK6); experiment: Agonist activity at mouse TLR4 expressed in HEK293 blue cells assessed as induction of NF-kappaB activation-mediated SEAP production by measuring AUC after 20 to 24 hrs by colorimetric assay relative to N-cyclohexyl-2-(5-methyl-4-oxo-3-phenyl-4,5-dihydro-3H-pyrimido[5,4-b]indol-2-ylthio)acetamide; format: cell-based
T3 sequence (whole entry): T2 sequence (Q9QUK6 whole entry)

[5] = Cytotoxicity against C57BL/6 mouse primary BMDC assessed as cell viability at 5 uM after 18 hrs by MTT assay relative to control; format: cell-based; conditions: primary BMDC (bone marrow-derived dendritic cells), read-out: Activity
[6] = molecular target: T3, Toll-like receptor 4 (Mus musculus); experiment: Agonist activity at TLR4 in C57BL/6 mouse primary BMDC assessed as induction of IL-6 release at 5 uM after 18 hrs by ELISA relative to N-cyclohexyl-2-(5-methyl-4-oxo-3-phenyl-4,5-dihydro-3H-pyrimido[5,4-b]indol-2-ylthio)acetamide

T1 sequence (O00206 whole entry): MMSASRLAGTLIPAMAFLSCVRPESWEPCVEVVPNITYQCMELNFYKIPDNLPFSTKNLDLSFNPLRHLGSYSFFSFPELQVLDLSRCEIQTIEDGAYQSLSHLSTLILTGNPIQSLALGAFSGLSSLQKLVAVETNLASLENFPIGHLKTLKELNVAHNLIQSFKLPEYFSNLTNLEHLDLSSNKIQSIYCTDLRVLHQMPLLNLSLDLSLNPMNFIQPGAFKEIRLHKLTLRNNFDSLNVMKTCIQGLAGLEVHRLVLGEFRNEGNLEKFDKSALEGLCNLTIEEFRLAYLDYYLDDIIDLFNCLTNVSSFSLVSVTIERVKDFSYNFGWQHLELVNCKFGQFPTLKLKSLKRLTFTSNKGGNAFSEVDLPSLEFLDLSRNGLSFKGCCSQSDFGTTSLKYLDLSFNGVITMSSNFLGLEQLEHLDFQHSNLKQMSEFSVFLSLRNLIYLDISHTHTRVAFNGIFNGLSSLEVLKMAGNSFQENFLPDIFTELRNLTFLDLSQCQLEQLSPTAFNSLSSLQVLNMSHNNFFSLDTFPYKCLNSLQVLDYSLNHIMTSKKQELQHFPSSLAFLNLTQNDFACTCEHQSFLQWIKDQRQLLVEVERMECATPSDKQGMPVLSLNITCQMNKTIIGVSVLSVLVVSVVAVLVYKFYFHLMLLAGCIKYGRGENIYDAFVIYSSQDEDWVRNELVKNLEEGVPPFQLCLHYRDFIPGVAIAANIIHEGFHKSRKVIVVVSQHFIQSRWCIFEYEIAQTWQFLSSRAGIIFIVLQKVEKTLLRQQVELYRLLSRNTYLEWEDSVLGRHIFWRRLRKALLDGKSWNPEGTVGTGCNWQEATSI

| SMILES | EC50 [1] | EC50 [2] | Activity [3] | Activity [4] | Activity [6] | viability at 18 h, 5 µM [5] |
| --- | --- | --- | --- | --- | --- | --- |
| Cc1c(C)n(C)c2c(=O)n(-c3ccccc3)c(SCC(=O)NC3CCCCC3)nc12 | > 10 µM | > 10 µM | 12% | 22% | 81% | 100% |
| Cn1c2ccc(C#C[Si](C)(C)C)cc2c2nc(SCC(=O)NC3CCCCC3)n(-c3ccccc3)c(=O)c21 | > 10 µM | 3.3 µM | 87% | 85% | 78% | 73% |
| Cn1c2ccc(N)cc2c2nc(SCC(=O)NC3CCCCC3)n(-c3ccccc3)c(=O)c21 | > 10 µM | > 10 µM | 17% | 3% | 0% | 102% |
| O=C(CSc1nc2cc[nH]c2c(=O)n1-c1ccccc1)NC1CCCCC1 | > 10 µM | > 10 µM | 7% | 4% | 0% | 99% |
| Cn1c2ccc(-c3ccc(-c4ccccc4)cc3)cc2c2nc(SCC(=O)NC3CCCCC3)n(-c3ccccc3)c(=O)c21 | > 10 µM | > 10 µM | 31% | 1% | 0% | 23% |
| O=C(CSc1nc2c3c([nH]c2c(=O)n1-c1ccccc1)CCCC3)NC1CCCCC1 | > 10 µM | 7.12 µM | 27% | 36% | 80% | 91% |
| Cn1c2cc(Br)ccc2c2nc(SCC(=O)NC3CCCCC3)n(-c3ccccc3)c(=O)c21 | > 10 µM | 4.89 µM | 40% | 34% | 73% | 93% |
| CCCCCCCC(=O)Nc1ccc2c(c1)c1nc(SCC(=O)NC3CCCCC3)n(-c3ccccc3)c(=O)c1n2C | > 10 µM | > 10 µM | 15% | 1% | 0% | 35% |
| Cn1c2ccccc2c2nc(NCCC(=O)NC3CCCCC3)n(-c3ccccc3)c(=O)c21 | > 10 µM | > 10 µM | 8% | 2% | 0% | 92% |
| Cn1c2c(c3nc(SCC(=O)NC4CCCCC4)n(-c4ccccc4)c(=O)c31)CCCC2 | > 10 µM | > 10 µM | 8% | 13% | 65% | 106% |
| O=c1c2[nH]c3ccccc3c2nc(SCCCC2CCCCC2)n1-c1ccccc1 | > 10 µM | > 10 µM | 9% | 1% | 0% | 57% |

More lines, main results first:

| EC50 [1] | EC50 [2] | Activity [3] | Activity [4] | Activity [6] | SMILES | viability at 18 h, 5 µM [5] |
| --- | --- | --- | --- | --- | --- | --- |
| > 10 µM | > 10 µM | 18% | 28% | 78% | Cc1[nH]c2c(=O)n(-c3ccccc3)c(SCC(=O)NC3CCCCC3)nc2c1C | 70% |
| > 10 µM | > 10 µM | 16% | 2% | 0% | Cn1c2ccccc2c2nc(S(=O)(=O)CC(=O)NC3CCCCC3)n(-c3ccccc3)c(=O)c21 | 50% |
| 7.42 µM | 2.83 µM | 137% | 82% | 115% | O=C(CSc1nc2c3c([nH]c2c(=O)n1-c1ccccc1)CCCCC3)NC1CCCCC1 | 84% |
| > 10 µM | > 10 µM | 26% | 2% | 7% | Cn1c2ccc(NC(=O)c3ccccc3)cc2c2nc(SCC(=O)NC3CCCCC3)n(-c3ccccc3)c(=O)c21 | 43% |
| > 10 µM | > 10 µM | 9% | 1% | 0% | Cn1c2ccccc2c2nc(OCC(=O)NC3CCCCC3)n(-c3ccccc3)c(=O)c21 | 58% |
| > 10 µM | > 10 µM | 28% | 3% | 0% | Cn1c2ccc(NC(=O)CCC(=O)O)cc2c2nc(SCC(=O)NC3CCCCC3)n(-c3ccccc3)c(=O)c21 | 75% |
| > 10 µM | > 10 µM | 8% | 2% | 0% | O=C(CCCSc1nc2c([nH]c3ccccc32)c(=O)n1-c1ccccc1)NC1CCCCC1 | 70% |
| > 10 µM | > 10 µM | 12% | 14% | 45% | Cn1c2ccc(C#N)cc2c2nc(SCC(=O)NC3CCCCC3)n(-c3ccccc3)c(=O)c21 | 107% |
| > 10 µM | > 10 µM | 10% | 2% | 1% | Cn1c2ccccc2c2nc(NCC(=O)NC3CCCCC3)n(-c3ccccc3)c(=O)c21 | 113% |
| > 10 µM | > 10 µM | 7% | 3% | 0% | O=C(CCSc1nc2c([nH]c3ccccc32)c(=O)n1-c1ccccc1)NC1CCCCC1 | 58% |
| > 10 µM | > 10 µM | 17% | 5% | 1% | Cn1ccc2nc(SCC(=O)NC3CCCCC3)n(-c3ccccc3)c(=O)c21 | 117% |
| > 10 µM | > 10 µM | 20% | 6% | 3% | Cn1c2cc(C#N)ccc2c2nc(SCC(=O)NC3CCCCC3)n(-c3ccccc3)c(=O)c21 | 65% |
| 3.27 µM | 2.74 µM | 107% | 92% | 92% | C#Cc1ccc2c(c1)c1nc(SCC(=O)NC3CCCCC3)n(-c3ccccc3)c(=O)c1n2C | 81% |
| 3.58 µM | 2.45 µM | 159% | 103% | 120% | Cn1c2ccc(Br)cc2c2nc(SCC(=O)NC3CCCCC3)n(-c3ccccc3)c(=O)c21 | 63% |
| 2.12 µM | 2.58 µM | 72% | 38% | 80% | Cn1c2ccc(-c3cccc4ccccc34)cc2c2nc(SCC(=O)NC3CCCCC3)n(-c3ccccc3)c(=O)c21 | 102% |
| 3.75 µM | 2.51 µM | 204% | 104% | 74% | Cn1c2ccc(I)cc2c2nc(SCC(=O)NC3CCCCC3)n(-c3ccccc3)c(=O)c21 | 75% |
